High-throughput results: PubChem BioAssay, several laboratories
CYP2C9 inhib – blocks human cytochrome P450 2C9; P11712; CYP2C9 Supersomes, luciferin-H conversion, luminescence; inhibition, % at 5 µM; 96,000 tested, 20% active; AID 777;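 active = blocking of liver enzyme CYP2C9 beyond about 50% at 5 µM, limit read from the data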
Cav3 T inh – inhibitors of human Cav3.2 T-type calcium channel; Cav3.2-expressing cells, Fluo-4 calcium fluorescence FDSS; hits give low values; B-score at 10 µM; 100,000 tested, 4% active;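 active = single-dose well whose peak fluorescence ratio is a statistical outlier from its plate by either plate-standardised score or position-corrected B-score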
CYP2C9 act – activators of human CYP2C9 | P11712 | recombinant CYP2C9, luciferin-H conversion, luminescence; hits give high values; factor 1 = untreated enzyme, 0 = blocked | activation factor at 5 µM | 96,000 tested, 1.4% active;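 active = activation factor of 2 or more for CYP2C9 at a 5 µM dose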;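 also: 0 = sulfaphenazole-blocked wells and 1 = vehicle-only wells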
CYP2C19 act – cytochrome P450 2C19 (human) activation; P33261; 96,000 tested, under 10 active; AID 1025; activation factor at 5 µM; recombinant CYP2C19, luciferin-H EGE luminescence; hits give high values; 0 = fully inhibited enzyme, 1 = untreated enzyme;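 active = activation factor of at least 2 at 5 µM in the primary screen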;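 also: 0 = wells with 2.5 mM tranylcypromine and 1 = vehicle-only wells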
CYP2C19 inhib – human CYP2C19 inhibition; 96,000 tested, 21% active; inhibition, % at 5 µM; CYP2C19 Supersomes, luciferin-H EGE luminescence, 30 min; AID 778; P33261;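 active = CYP2C19 inhibition above a set limit at 5 µM in the primary screen, cut at about 50% in these data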;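 also: plate controls were negative control wells for no effect and 2.5 mM tranylcypromine positive control for full effect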
Rev-RRE block – disrupts HIV-1 Rev binding to RRE RNA | P05866 | Rev peptide-RRE RNA binding, FRET | inhibition, % at 8 µM | 97,000 tested, 0.79% active | AID 704;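 active = inhibition above the screen-wide mean plus 3 SD, cut at about 35% in these data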;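 also: 0% = median DMSO wells and 100% = median Neomycin B control wells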
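Test system: Cy5-tagged RRE RNA duplex with fluorescein-tagged Rev peptide; Probe or stimulus: labelled Rev peptide; Schedule: 5 min preincubation and 15 min binding, 25 °C; Signal: FRET fluorescence readout; Evaluation: % inhibition from 671/540 nm acceptor-to-donor ratio, scaled between controls; Control set: DMSO and neomycin B.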
Numbers without * were called inactive; [ ] = another dose, or the depositor's remark. This is a sample that favours compounds with a hit; in the whole collection about 27% have one here.

For CC(O)c1nc2ccccc2n1C/C=C/c1ccccc1 (stereo not given) the results were CYP2C9 inhib 55*, Cav3 T inh -2.1, CYP2C9 act 0.5, CYP2C19 act 0, CYP2C19 inhib 98* and Rev-RRE block 5.
For O=C1NC[C@H](c2ccccc2)N(CCc2cccc(F)c2)C1=O the results were Cav3 T inh 0.33.
For CCN(c1cccc(C)c1)S(=O)(=O)c1cccc2nsnc12 the results were CYP2C9 inhib 53*, CYP2C9 act 0.5, CYP2C19 act 0.1 and CYP2C19 inhib 89*.
Screening COc1ccccc1NC(=O)COc1ccc(CO)cc1Cl returned CYP2C9 inhib 92*, Cav3 T inh -0.11, CYP2C9 act 0.1, CYP2C19 act 0, CYP2C19 inhib 97* and Rev-RRE block 16.
`COc1ccc(CCNC(=O)c2sc(=S)n(C)c2N)cc1` gave CYP2C9 inhib 60*, Cav3 T inh -0.57, CYP2C9 act 0.4, CYP2C19 act 0.6, CYP2C19 inhib 42 and Rev-RRE block 4.
`CCCOC(=O)CSC1=C(C#N)C(c2ccc3c(c2)OCO3)CC(=O)N1` (stereo not given) gave CYP2C9 inhib 97*, Cav3 T inh -0.077, CYP2C9 act 0, CYP2C19 act 0.1, CYP2C19 inhib 92* and Rev-RRE block 2.
`CC(=O)Cn1cnc2sc(-c3ccccc3)cc2c1=O` gave CYP2C9 inhib 29, Cav3 T inh 1.2, CYP2C9 act 0.7, CYP2C19 act 0.7, CYP2C19 inhib 31 and Rev-RRE block 3.
Screening FC(F)(F)COc1nc(OCC(F)(F)F)nc(N2CCN(c3ccccc3)CC2)n1 returned CYP2C9 inhib 30, Cav3 T inh -2.6, CYP2C9 act 0.7, CYP2C19 act 1, CYP2C19 inhib 2 and Rev-RRE block -1.
`CC(C)[C@H](N)c1nnc(SC/C=C/c2ccccc2)o1` gave CYP2C9 inhib 16, Cav3 T inh -0.045, CYP2C9 act 0.8, CYP2C19 act 0.2, CYP2C19 inhib 82* and Rev-RRE block 1.
`Cc1ccc2cc(CN(Cc3nnnn3Cc3ccco3)CC3CCCO3)c(=O)[nH]c2c1C` (stereo not given) gave CYP2C9 inhib 86*, Cav3 T inh -0.23, CYP2C9 act 0.1, CYP2C19 act 0.2 and CYP2C19 inhib 82*.
Screening COc1ccccc1CNC(=O)CN1C(=O)C(C)N(c2ccc(C)cc2)C1=O (stereo not given) returned CYP2C9 inhib 10, Cav3 T inh 0.39, CYP2C9 act 0.9, CYP2C19 act 0.8, CYP2C19 inhib 19 and Rev-RRE block 1.
Screening COc1cccc(NC(=O)CN2CCN(S(=O)(=O)c3ccc(C(C)C)cc3)CC2)c1 returned CYP2C9 inhib 31, Cav3 T inh -7.3*, CYP2C9 act 0.7, CYP2C19 act 0.1, CYP2C19 inhib 87* and Rev-RRE block 8.
Screening CCOC(=O)Cn1c(=O)sc2ccccc21 returned CYP2C9 inhib 4, Cav3 T inh -0.033, CYP2C9 act 1, CYP2C19 act 0.5, CYP2C19 inhib 47 and Rev-RRE block 1.
For CCOC(=O)c1ccc(-n2c(N)c(C(=O)NCc3ccco3)sc2=S)cc1 the results were CYP2C9 inhib 41, Cav3 T inh 0.12, CYP2C9 act 0.6, CYP2C19 act 0.9, CYP2C19 inhib 15 and Rev-RRE block 4.
O=C(Cn1nnc(-c2ccc(OCc3ccccc3F)cc2)n1)N1CCOCC1 was read as Cav3 T inh 0.22 and Rev-RRE block 5.
Screening CC(C)Oc1ccc(C(=O)Nc2ccc(N(C)C)cc2)cc1 returned CYP2C9 inhib -20, Cav3 T inh 1.2, CYP2C9 act 1.2, CYP2C19 act 1, CYP2C19 inhib 4 and Rev-RRE block 3.
Screening O=C(c1c[nH]c(C(=O)C(Cl)(Cl)Cl)c1)c1ccccc1Cl returned CYP2C9 inhib 72*, Cav3 T inh -3.3, CYP2C9 act 0.3, CYP2C19 act 0.6, CYP2C19 inhib 41 and Rev-RRE block -1.
O=C1/C(=C/c2ccc(N3CCOCC3)o2)SC(=Nc2ccccc2)N1CCc1c[nH]c2ccccc12 was read as CYP2C9 inhib 63*, CYP2C9 act 0.4, CYP2C19 act 0.7, CYP2C19 inhib 26 and Rev-RRE block 136*[fluorescence artefact?].
Screening CCC(C)c1ccc2oc(-c3ccc(NC(=O)Cn4cnc5c(=O)n(C)c(=O)n(C)c54)cc3)nc2c1 (stereo not given) returned CYP2C9 inhib 48, Cav3 T inh -0.76, CYP2C9 act 0.5, CYP2C19 act 0.9, CYP2C19 inhib 12 and Rev-RRE block -2.
